Reference: PubChem BioAssay AID624466 (The Scripps Research Institute Molecular Screening Center, 2012)
Where “and” joins values, the source holds several entries; their conditions need not be identical. Equal values may be shown once. The campaign covered roughly 360,000 compounds. About 5,400 (1.5%) were called active.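 How the source made its calls: active means inhibition above a per-plate cutoff, the mean inhibition of test compounds on that plate plus 3 SD (cut at about 49% in these data); inactive means the rest.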 The list comes from a sample in which actives are over-represented; it also holds similar structures and randomly drawn compounds.

Molecular target: Trace amine-associated receptor 1 (Homo sapiens) (UniProt Q96RJ0)
Test: blockers of beta-PEA-driven TAAR1 calcium signal – Fluo-8 calcium fluorescence, CHO RD-HGA16 cells, primary screen (AID 624466);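 further: 0% = DMSO plus EC80 beta-PEA response and 100% = DMSO alone without agonist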
Conditions: CHO RD-HGA16 TAAR1, Fluo-8 calcium fluorescence, antagonist; at 3 µM; hits give high values
Method in brief: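 System: CHO RD-HGA16 cells bearing hTAAR1. Reagent: EC80 β-phenethylamine stimulus. Schedule: seeding 17-24 h prior, 75-min 37 °C, 30-min RT dye loading. Signal: Fluo-8 intracellular calcium dye fluorescence, real-time kinetic reads. Read-out: % inhibition from peak post-agonist over basal fluorescence ratio. Benchmarks: vehicle wells and EC80 agonist wells. Replicates: n of 1.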

Chain of Trace amine-associated receptor 1 (Homo sapiens) (Q96RJ0 whole entry, looked up): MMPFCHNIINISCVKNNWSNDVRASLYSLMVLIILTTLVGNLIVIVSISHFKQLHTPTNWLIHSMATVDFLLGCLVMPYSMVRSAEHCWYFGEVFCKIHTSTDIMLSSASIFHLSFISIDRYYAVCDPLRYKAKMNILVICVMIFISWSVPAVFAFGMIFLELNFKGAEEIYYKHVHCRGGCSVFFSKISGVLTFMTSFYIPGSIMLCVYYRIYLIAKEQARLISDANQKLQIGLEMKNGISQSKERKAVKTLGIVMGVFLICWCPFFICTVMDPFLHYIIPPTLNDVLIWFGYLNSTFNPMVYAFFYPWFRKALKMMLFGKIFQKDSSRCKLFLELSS

Row | Structure (SMILES) | inhibition
1 | COc1ccc(N/N=C2/CCCCC2=O)cc1 | -11.3% (inactive)
2 | CCC1(C)COC(c2ccc(OC)c(OC)c2)OC1 (configuration not stated) | -18.6% (inactive)
3 | COc1cccc(CCNC(=O)COc2cccc3c2OC(C)(C)C3)c1 | 3.3% (inactive)
4 | COC(=O)c1cc(NC(=O)c2cc(C(C)(C)C)nn2Cc2cccc(C)c2)ccc1N1CCOCC1 | 50.4% (active)
5 | O=C(NCCc1ccc(F)cc1)c1ccc(S(=O)(=O)N2CCCCC2)cc1 | -0.8% (inactive)
6 | CCO/C([O-])=N/c1c[n+](N2CCOCC2)no1 | -14.5% (inactive) and -7.68% (inactive)
7 | CCN(CC(=O)Nc1ccc2c(c1)OCO2)S(=O)(=O)c1ccccc1 | 7.44% (inactive)
8 | O=C1CCC/C=C/C[C@@H](CC(=O)N(CCO)Cc2ccccc2)C(=O)NC[C@H](c2ccccc2)O1 | -5.27% (inactive)
9 | CCc1cccc(CC)c1N1C(=O)CC(Sc2ccccc2N)C1=O (configuration not stated) | -2.71% (inactive)
10 | C=CCN1C(=O)N(Cc2ccccc2)c2ccccc2S1(=O)=O | -0.33% (inactive)
11 | COc1cccc(CC(=O)N2CCN(C(=O)C(=O)c3cccc(C(F)(F)F)c3)CC2)c1 | 15.5% (inactive)
12 | O=C(NN1C(=O)C2C3C=CC(C4CC34)C2C1=O)c1ccc(Cl)cc1 (configuration not stated) | 1.86% (inactive)
13 | CC(NC(=O)Nc1ccccc1)c1ccccc1 (configuration not stated) | 8.89% (inactive)
14 | Cc1cccc(S(=O)(=O)CC(=O)Nc2nc(-c3ccccc3)cs2)c1 | 53.8% (active)
15 | COc1ccc(C2=NOC(Cn3nc(C(=O)NCc4ccc5c(c4)OCO5)cc3-c3ccccc3)C2)cc1 (configuration not stated) | 59.7% (active)
16 | C=CCn1c(=O)c2ccccc2n2c(SCC(=O)N3CCCc4ccccc43)nnc12 | 5.64% (inactive)
17 | Cc1ccc(C(=O)Nc2ccc(C)c(S(=O)(=O)N(C)C)c2)s1 | 11.3% (inactive)
18 | COc1ccc(C(=O)OCC(=O)c2ccc(C)c(S(=O)(=O)N3CCOCC3)c2)cc1OC | 47.7% (inactive)
19 | CC(C)c1ccc(NC(=O)Cn2ncc3ccccc32)cc1 | -7.65% (inactive)
20 | CCOC(=O)[C@]12CCCC=C1N(Cc1ccc3c(c1)OCO3)C(=O)[C@H](CC(=O)NCc1cccs1)C2 | -12.1% (inactive)
21 | CN(C)S(=O)(=O)c1cccc(NC(=O)COc2ccc3ccccc3c2)c1 | 30.8% (inactive)

Row | Structure (SMILES) | inhibition
22 | CN1C(=O)C(Br)(Br)CC1c1cccnc1 (configuration not stated) | -9.8% (inactive)
23 | COC(=O)Nc1nc2ccc(C(=O)C3CC3)cc2[nH]1 | -3.23% (inactive)
24 | COCOCCn1cc(CN2CCS(=O)(=O)N(Cc3ccc(-c4ccccc4)cc3)C(CC(C)C)C2=O)nn1 (configuration not stated) | 54.1% (active)
25 | Nc1ncnc2c1ncn2[C@@H]1O[C@H](C(=O)N[C@@H](CCc2ccccc2)C(=O)N2CCCN(Cc3cccs3)CC2)[C@@H](O)[C@H]1O | 3.27% (inactive)
26 | COc1ccc(SSc2ccc(OC)cc2C(=O)O)c(C(=O)O)c1 | -9.02% (inactive)
27 | COCCNC(=O)CCCN1C(=O)c2ccccc2Sc2ncccc21 | -9.71% (inactive)
28 | Cc1cc(C(=O)N2CCN(c3ccccn3)CC2)c(C)o1 | 1.13% (inactive)
29 | O=C(COC(=O)c1ncc(Cl)c(Cl)c1Cl)NC1CCS(=O)(=O)C1 (configuration not stated) | -31.4% (inactive)
30 | COc1cc(C2CC(=O)Oc3cc(OC)c(OC)c(OC)c32)cc(OC)c1OC (configuration not stated) | 3.9% (inactive)
31 | COc1cccc(CNc2nc(NCc3ccccc3OC)nc3ccsc23)c1 | 36.8% (inactive)
32 | COc1ccc(C(=O)Nc2cccc(NC(=O)c3ccc(OC)cc3OC)n2)c(OC)c1 | 64.8% (active)
33 | Oc1ccccc1N1CCN(C(=S)NCc2ccccc2)CC1 | 3.27% (inactive)
34 | CC(C)(C)C1CCC(=O)N2CCC[C@]2(c2ccccc2)C1 (some centres not stated) | -2.31% (inactive)
35 | CCCCNc1cccc2c1S(=O)(=O)N[C@@H](C)CO2 | 4.47% (inactive)
36 | CCN(CC)CCCC(C)n1c2nc(=O)[nH]c(=O)c-2nc2cc(Cl)ccc21 (configuration not stated) | 72% (active)
37 | COC(=O)[C@]12CCCCC=C1N(Cc1ccco1)C(=O)[C@H](CC(=O)NCCCCc1ccccc1)C2 | 12.7% (inactive)
38 | O=C(CN1CCSCC1)N/N=C/c1ccc(Cl)cc1 | -17.2% (inactive)
39 | COc1ccc(Cl)cc1NC(=O)CN(C)C(=O)c1ccc2n[nH]nc2c1 | -6.92% (inactive)
40 | COc1ccc(S(=O)(=O)N(CC(=O)NCc2ccco2)c2ccc(F)cc2)cc1 | 57.5% (active)
41 | CCOC(=O)N(Cc1ccccc1)C1CC1 | 2.44% (inactive)
42 | S=C(Nc1ccc(Br)cc1)NC1CCN(Cc2ccccc2)CC1 | 51.4% (active)

Row | Structure (SMILES) | inhibition
43 | Cc1ccc(C)c(-c2nnc(NC(=O)CS(=O)(=O)c3ccccc3)o2)c1 | -13.2% (inactive)
44 | CC(C)Nc1ncnc2c1nnn2Cc1ccccc1 | -8.98% (inactive)
45 | COC(=O)[C@]12C[C@H](CC(=O)NCCCCc3ccccc3)C(=O)N(Cc3ccc4c(c3)OCO4)C1=C[C@H](C(C)(C)C)O[C@@H]2C | -5.78% (inactive)
46 | O=c1onc(-c2c(F)cccc2F)n1-c1ccccc1Cl | 4.53% (inactive)
47 | CCOc1cc(-c2nc3cc(C)ccn3c2NCC2CCCO2)ccc1O (configuration not stated) | 24.7% (inactive)
48 | COc1ccc(C(=O)Nc2ccccc2C(=O)N/N=C/c2ccc(O)c(OC)c2)cc1 | 62.8% (active)
49 | CCN(CC(=O)Nc1c(F)cccc1F)C(=O)Cc1cccs1 | -22.6% (inactive)
50 | COC(=O)Nc1ccc(S(=O)(=O)Nc2cc(OC)nc(OC)n2)cc1 | -1.45% (inactive)
51 | CCCn1nc(NS(=O)(=O)c2ccc(F)cc2)c2cc3ccccc3nc21 | 9.03% (inactive)
52 | O=S1(=O)CC(N2CCN(Cc3ccccc3F)CC2)CN1Cc1cn(Cc2ccccc2)nn1 (configuration not stated) | -11.1% (inactive)
53 | O=S(=O)(NCc1ccco1)c1cnc(Cl)c(Cl)c1 | -4.49% (inactive)
54 | CC1(C)OC(=O)C2=C(C[C@@H](C3CC3)O[C@H]2CCc2cccc(Cl)c2)O1 | -4.58% (inactive)
55 | CC(=O)c1ccc(S(=O)(=O)NCC2CCN(C(=O)C(=O)c3cccs3)CC2)cc1 | -6.62% (inactive)
56 | CCN(CC)c1ccc(/C=N/NC(=O)c2cnccn2)c(O)c1 | 48.9% (active)
57 | CCOC(=O)N1C(=O)C[C@](Sc2ccc(C)cc2)(C(=O)OC)[C@H]1c1ccccc1 | 6.96% (inactive)
58 | CCCCNc1c(-c2cccc(Sc3ccc(OC)cc3)c2)nc2ccccn12 | 87.9% (active)
59 | Cc1cc(Br)ccc1NC(=O)c1sc2ncn(CC(=O)N3CCN(c4ccccn4)CC3)c(=O)c2c1C | 12% (inactive)
60 | O=C(N/N=C/c1ccc(OCC2COCCO2)cc1)c1ccc(Br)cc1 (configuration not stated) | 18.2% (inactive)
61 | CC(C)(C)S(=O)N1Cc2cc(C(=O)NCCCN3CCOCC3)nc(-c3cccc(-c4cc5ccccc5o4)c3)c2[C@H]1CCO (some centres not stated) | 8.67% (inactive)
62 | CCNC(=O)c1cc2c(c(-c3cccc(-c4cncnc4)c3)n1)[C@H](CCO)N(C(C)=O)C2 | -0.11% (inactive)
63 | COc1ccc(-c2nc3ccccc3c(=O)n2CCc2ccc(O)cc2)cc1 | 58.4% (active)

Row | Structure (SMILES) | inhibition
64 | CC(C)(C)OC(=O)CNC(=O)c1[nH]cnc1C(=O)N[C@@H](Cc1ccccc1)C(=O)OCc1ccccc1 | 51.3% (active)
65 | CCCCn1nc(C(=O)Nc2cccc(C(=O)NC3CC3)c2)c2ccccc2c1=O | 48.7% (active)
66 | CO[C@@H]1CN(C)C(=O)c2cc(NC(=O)Nc3cc(F)ccc3F)ccc2OC[C@H](C)N(C(=O)c2ccccn2)C[C@@H]1C | -23.9% (inactive)
67 | Cc1ccc(N2CC(C(=O)N3CCC4(CC3)CC(=O)c3ccccc3O4)CC2=O)cc1C (configuration not stated) | -12.3% (inactive)
68 | CSc1ncnc2c1ncn2CCCNCC1CCCCC1 | -17.2% (inactive)
69 | COc1ccc(C(=O)Nc2ccc(C(=O)NCC3CCCO3)cc2)c(OC)c1OC (configuration not stated) | -23% (inactive)
70 | CCCCn1nc(C(=O)Nc2ccc(S(=O)(=O)Nc3ncccn3)cc2)c2ccccc2c1=O | -40.3% (inactive)
71 | Cc1cc2c(cc1S(=O)(=O)CCC(=O)NCc1ccccc1)OCC(=O)N2 | 8.55% (inactive)
72 | CC(C)C(=O)Nc1ccc2c3c(cccc13)CC2 | -5.92% (inactive)
73 | Cc1cc(Br)ccc1NC(=O)c1cnc(N2CCN(c3ccccn3)CC2)c2ccccc12 | 67.1% (active)
74 | CN(CC(=O)O)S(=O)(=O)c1ccc2oc3ccccc3c2c1 | -5.94% (inactive)
75 | CCOc1ccc(NS(=O)(=O)c2cc(C)c(C)cc2C)cc1 | 18.6% (inactive)
76 | CCC(c1nc2ccccc2[nH]1)n1c(=O)c(-c2cccs2)nc2ccccc21 (configuration not stated) | -2.04% (inactive)
77 | COc1ccc(OC)c(C(=O)NC2CCCc3c2cnn3-c2cc(C)cc(C)c2)c1 (configuration not stated) | -17.8% (inactive)
78 | O=C(O)/C=C\C(=O)Nc1ccc(OCc2ccccc2)cc1 | 4.01% (inactive)
79 | CCN1C(=O)C(CC(=O)Nc2cc(C)ccc2C)SC1=Nc1ccc(S(N)(=O)=O)cc1 (configuration not stated) | 6.51% (inactive)
80 | CCc1c(-c2ccccc2OC)ncn1CCc1ccccc1OC | 14.3% (inactive)
81 | CCOc1ccccc1N1CN(Cc2ccccc2)CNC1=S | -9.06% (inactive)
82 | Cc1cc(C)nc(SC2CCCCC2NS(=O)(=O)c2ccc(Cl)cc2)n1 (configuration not stated) | -8.5% (inactive)
